One block for each molecule: values may come before it. Active and inactive are the calls of the source. The rule behind the calls is not given here.
Assays:
[1] = Antioxidant activity assessed as DPPH radical scavenging activity incubated for 35 mins under dark condition; assay type: functional
Method in brief: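 DMSO stocks (100 mM) added to freshly prepared 0.2 mM DPPH in methanol, two-fold serially diluted, kept dark 35 min, absorbance read at 517 nm. Background absorbance from a parallel methanol-only (no DPPH) plate subtracted. Scavenging % = 100 × (Acontrol−Asample)/Acontrol; n = 3; ascorbic acid positive control.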

Th17 [2] = experiment: Immunomodulatory activity in IL-17A Katushka/IL-10eGFP/Foxp3RFP reporter mouse cell trace violet-labelled CD4+ T cell derived TGF-beta1/IL-6/IL-23-polarized Th17 cells assessed as increase in IL-17 positive cell population at 5 to 20 uM measured after 3 days by flow cytomtery; assay type: functional, cell-based; settings: dose 5-20 µM, time 3.0 day
Method in brief: (§1)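 Naïve CD4+ T cells from spleen and lymph nodes of 2 triple reporter mice, CellTrace Violet-labelled, polarized in Click's medium with 5% FBS, anti-CD3/anti-CD28, anti-IFNγ, anti-IL-4, IL-23, IL-6 and TGF-β1. Compound or DMSO added after 1–3 days, cultured 3 more days; flow cytometry on viable CD4+ cells (IL-17A Katushka, IL-10 eGFP). Fold change vs DMSO; n = 4.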

Th17 [3] = experiment: (§2) Immunomodulatory activity in IL-17A Katushka/IL-10eGFP/Foxp3RFP reporter mouse cell trace violet-labelled CD4+ T cell derived TGF-beta1/IL-6/IL-23-polarized Th17 cells assessed as increase in IL-10/IL-17 positive cell population at 5 to 20 uM measured after 3 days by flow cytomtery; assay type: functional, cell-based; settings: dose 5-20 µM, time 3.0 day; method in brief: as §1
[4] = biological target: T1, Aryl hydrocarbon receptor (Homo sapiens, UniProt P35869); experiment: Agonist activity at AhR in human HT29-Lucia AhR cells measured after 24 hrs by Quanti-luc gold luminescence assay; assay type: cell-based; settings: DDE = dose-dependent effect
T1 sequence (P35869 whole entry): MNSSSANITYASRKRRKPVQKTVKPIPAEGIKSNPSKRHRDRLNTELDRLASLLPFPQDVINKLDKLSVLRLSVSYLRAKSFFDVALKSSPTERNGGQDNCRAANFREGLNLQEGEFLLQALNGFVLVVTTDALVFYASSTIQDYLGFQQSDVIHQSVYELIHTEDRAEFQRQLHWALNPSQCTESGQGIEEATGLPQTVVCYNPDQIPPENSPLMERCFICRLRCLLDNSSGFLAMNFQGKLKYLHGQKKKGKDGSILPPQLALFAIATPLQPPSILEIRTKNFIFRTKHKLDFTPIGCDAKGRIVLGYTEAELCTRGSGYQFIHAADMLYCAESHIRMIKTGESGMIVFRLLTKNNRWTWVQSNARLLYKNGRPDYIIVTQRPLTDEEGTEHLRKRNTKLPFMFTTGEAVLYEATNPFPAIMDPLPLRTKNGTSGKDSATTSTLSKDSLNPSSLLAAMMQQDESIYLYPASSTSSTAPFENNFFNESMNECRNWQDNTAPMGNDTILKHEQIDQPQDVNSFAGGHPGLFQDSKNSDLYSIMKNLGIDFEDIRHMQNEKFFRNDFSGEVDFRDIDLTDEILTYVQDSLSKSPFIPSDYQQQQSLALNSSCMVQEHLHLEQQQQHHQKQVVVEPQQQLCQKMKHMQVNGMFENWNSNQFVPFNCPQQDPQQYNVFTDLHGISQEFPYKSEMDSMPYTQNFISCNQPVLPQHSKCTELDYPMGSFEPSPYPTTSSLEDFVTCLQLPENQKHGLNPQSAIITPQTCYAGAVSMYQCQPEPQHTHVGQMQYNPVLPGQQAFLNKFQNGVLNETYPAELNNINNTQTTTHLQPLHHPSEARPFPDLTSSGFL
Method in brief: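 HT29-Lucia AhR reporter cells seeded ~50,000 cells/well; ligand or DMSO vehicle added (ITE positive control, unstimulated negative control) for 24 h. Secreted Lucia luciferase in supernatant detected with QUANTI-Luc Gold luminescence. Triplicate; expressed as fold-change relative to DMSO-treated cells.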

[5] = as §2, with “cytomtery relative to control” for “cytomtery”; assay type: functional; settings: dose 5-20 µM; time 3 day; method in brief: as §1
[6] = Increase in IL-17A Katushka/IL-10eGFP/Foxp3RFP reporter mouse cell trace violet-labelled CD4+ T cell derived TGF-beta1/IL-6/IL-23-polarized Th17 cell proliferation at 10 to 20 uM measured after 3 days by flow cytomtery; assay type: toxicity, cell-based; settings: th17, 72 h, dose 10-20 µM, time 3 day
Method in brief: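 Same Th17-polarized, CellTrace Violet-labelled reporter-mouse CD4+ T cells; compound or DMSO added after 1–3 days, then 3 more days culture. Proliferation by flow cytometry as percentage of viable CD4+ cells having undergone 7 or more divisions (CellTrace Violet dilution); n = 4.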

[7] = Immunomodulatory activity in IL-17A Katushka/IL-10eGFP/Foxp3RFP reporter mouse cell trace violet-labelled CD4+ T cell derived TGF-beta1/IL-6/IL-23-polarized Th17 cells assessed as increase in IL-10 positive cell population at 5 to 20 uM measured after 3 days by flow cytomtery relative to control; assay type: functional; settings: dose 5-20 µM; time 3 day; method in brief: as §1

Compound: O=c1[nH]c(=O)c2nc(-c3ccc(O)cc3)c(=O)n(C[C@H](O)[C@H](O)[C@H](O)CO)c2[nH]1
Activity [1]: Active

EC50 [1]: 30 µM
Compound: O=C1O[C@H]([C@@H](O)CO)C(O)=C1O [ASCORBIC ACID]
Activity (Th17 [2]): Active
Activity (Th17 [3]): Active

Compound: O=c1[nH]c(=O)c2nc(-c3ccccc3)c(=O)n(C[C@H](O)[C@H](O)[C@H](O)CO)c2[nH]1
Activity [1]: Active

Activity [4]: Dde
EC50 [1]: 32 µM
Compound: O=c1[nH]c(=O)c2nc(-c3c[nH]c4ccccc34)c(=O)n(C[C@H](O)[C@H](O)[C@H](O)CO)c2[nH]1
fold change (FC) [5]: 2
Activity [6]: Non-Toxic
fold change (FC) [7]: 2

— ChEMBL document CHEMBL5126663, “Cellular Stress-Induced Metabolites in Escherichia coli” (J Nat Prod, 2022)
